# Laboratory results taken from PubChem BioAssay AID493236 (Broad Institute, 2011).
# Records with an inconclusive call do not appear. Calls of active or inactive are those of the source.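 The calls were made as follows: active = luminescence cut by more than half of the full-inhibition control window in a dose series; inconclusive = no clear call, values can overlap the other calls; inactive = signal rising instead of falling, or the rest.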
# Test system: proteasome chymotrypsin-like activity (human)
# Experiment: proteasome chymotrypsin-like activity inhibitors, dose response, counter-screen for HIF pathway activator project, cell-based, U2OS, luminescence, dry powder, set 4 (AID 493236)
# Details: U2OS cells, Proteasome-Glo chymotrypsin luminescence; series mostly up to 38 µM
# Method in brief: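 System: U2OS cells. Input: 2,500 U2OS cells per well. Compound dosing: 8-point threefold dilution series, source stock top 16.5 mM. Timing: 24 h plating, 4 h compound, 2 h reagent. Technique: Proteasome-Glo luminescence. Evaluation: percent activity relative to MG132 and DMSO. Controls: MG132 (1 µM) and DMSO. Repeats: each compound tested in duplicate.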
row,Structure (SMILES),outcome
1,Oc1ccc(CN2CCC3CCCCC3C2)c2cccnc12 (configuration not stated),inactive
2,N#CC1(c2ccccc2)CCN(Cc2ccc(O)c3ncccc23)CC1,inactive
